In ChEMBL document CHEMBL4431376, “CZ415, a Highly Selective mTOR Inhibitor Showing in Vivo Efficacy in a Collagen Induced Arthritis Model” (ACS Med Chem Lett, 2016):

Key:
[1] = Intrinsic clearance in pooled cryopreserved human hepatocytes at 1 uM incubated up to 90 mins by LC-MS/MS analysis; type: ADME, cell-based, Hepatocyte; conditions: 1.5 h
Method in brief: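 Metabolic stability was assessed in liver microsomes (rat, dog, human) and hepatocytes (dog, human). Intrinsic clearance was calculated as μL/min/g liver.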

[2] = Protein binding in rat plasma; type: ADME, cell-free; conditions: read-out: PPB (converted)
Method in brief: (§1)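 Plasma protein binding was determined in rat, mouse and human plasma, expressed as % bound.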

[3] = Protein binding in mouse plasma; type: ADME, cell-free; conditions: read-out: PPB (converted); method in brief: as §1
[4] = Protein binding in human plasma; type: ADME, cell-free; conditions: read-out: PPB (converted); method in brief: as §1
[5] = Plasma clearance in Sprague-Dawley rat at 1 mg/kg, iv as bolus dose or 3 mg/kg, po administered through gavage measured up to 8 hrs by LC-MS/MS analysis; type: ADME, organism-based
Method in brief: (§2)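 Rats (n = 3 per route) given a 1 mg/kg intravenous bolus or 3 mg/kg as an oral solution. Vehicle was 5% DMSO/95% (10% Kleptose). Plasma concentration was followed over time to derive PK parameters and oral bioavailability. Clearance was also expressed relative to liver blood flow.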

[6] = Blood clearance in Sprague-Dawley rat at 1 mg/kg, iv as bolus dose or 3 mg/kg, po administered through gavage measured up to 8 hrs by LC-MS/MS analysis; type: ADME, organism-based; conditions: whole blood; method in brief: as §2
[7] = Plasma clearance in Sprague-Dawley rat at 1 mg/kg, iv as bolus dose or 3 mg/kg, po administered through gavage measured up to 8 hrs by LC-MS/MS analysis relative to liver blood flow; type: ADME, organism-based; conditions: in vivo; method in brief: as §2
[8] = Volume of distribution at steady state in Sprague-Dawley rat at 1 mg/kg, iv as bolus dose or 3 mg/kg, po administered through gavage measured up to 8 hrs by LC-MS/MS analysis; type: ADME, organism-based; conditions: in vivo, read-out: Vdss; method in brief: as §2
[9] = Cmax in Sprague-Dawley rat at 1 mg/kg, iv as bolus dose by LC-MS/MS analysis; type: ADME, organism-based; set-up: dose 1 mg/kg, route intravenous; conditions: in vivo; method in brief: as §2
[10] = Cmax in Sprague-Dawley rat at 3 mg/kg, po administered through gavage by LC-MS/MS analysis; type: ADME, organism-based; set-up: dose 3 mg/kg, route oral; conditions: in vivo; method in brief: as §2
[11] = Mean residence time in Sprague-Dawley rat at 1 mg/kg, iv as bolus dose or 3 mg/kg, po administered through gavage by LC-MS/MS analysis; type: ADME, organism-based; conditions: in vivo; method in brief: as §2
[12] = AUC (0 to infinity) in Sprague-Dawley rat at 1 mg/kg, iv as bolus dose by LC-MS/MS analysis; type: ADME, organism-based; set-up: dose 1 mg/kg, route intravenous, time infinity; conditions: in vivo; method in brief: as §2
[13] = AUC (0 to infinity) in Sprague-Dawley rat at 3 mg/kg, po administered through gavage by LC-MS/MS analysis; type: ADME, organism-based; set-up: dose 3 mg/kg, route oral, time infinity; conditions: in vivo; method in brief: as §2
[14] = Oral bioavailability in Sprague-Dawley rat at 3 mg/kg administered through gavage measured up to 8 hrs by LC-MS/MS analysis; type: ADME, organism-based; conditions: in vivo; method in brief: as §2
[15] = Tmax in Sprague-Dawley rat at 3 mg/kg, po administered through gavage by LC-MS/MS analysis; type: ADME, organism-based; conditions: in vivo; method in brief: as §2
[16] = tested on: Mus musculus; experiment: Anti-inflammatory activity in DBA/1 OlaHsd mouse immunized with bovine type2 collagen in Freund's complete adjuvant assessed as reduction in AUC of clinical arthritis score at 10 mg/kg, po bid administered starting on day 22 post immunization until day 33 post immunization relative to control; type: functional; set-up: scale not given: the % may be the effect or the level left; conditions: in the assay text read “until day 34 post immunization” for “until day 33 post immunization”
Method in brief: (§3)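 Semiestablished CIA design. Mice received bovine type II collagen at day 0 with a boost at day 21. Dosing at 10 mg/kg PO bid ran from day 22 to day 34, in 5% DMSO/95% (10% kleptose), n = 10 per group; normal controls n = 4. Paws were scored daily for erythema and swelling (0–5), summarized as AUC. Body weight was tracked over time.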

[17] = AUC in DBA/1 OlaHsd mouse immunized with bovine type2 collagen in Freund's complete adjuvant at 10 mg/kg, po bid administered starting on day 22 post immunization measured on day 31 post immunization; type: ADME, organism-based; conditions: in vivo
Method in brief: (§4)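 Blood drug levels were measured on study day 31 in CIA mice dosed at 10 mg/kg PO bid (n = 10), with vehicle 5% DMSO/95% (10% kleptose). AUC and Cmax were derived from these levels. Time above EC50 was judged against the human whole-blood IFNγ assay EC50 and the anti-CD3 mouse PK/PD EC50.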

[18] = Cmax in DBA/1 OlaHsd mouse immunized with bovine type2 collagen in Freund's complete adjuvant at 10 mg/kg, po bid administered starting on day 22 post immunization measured on day 31 post immunization; type: ADME, organism-based; set-up: dose 10 mg/kg, route oral; conditions: in vivo; method in brief: as §4
[19] = tested on: Mus musculus; experiment: Time duration for free plasma concentration stays above invivo EC50 in DBA/1 OlaHsd mouse immunized with bovine type2 collagen in Freund's complete adjuvant at 10 mg/kg, po bid administered starting on day 22 post immunization measured on day 31 post immunization; type: ADME, organism-based; conditions: in vivo; method in brief: as §4
[20] = Toxicity in DBA/1 OlaHsd mouse immunized with bovine type2 collagen in Freund's complete adjuvant assessed as body weight loss at 10 mg/kg, po bid administered starting on day 22 post immunization measured on day 26 post immunization; type: organism-based; conditions: in vivo; method in brief: as §3
[21] = tested on: Mus musculus; experiment: Time duration for free plasma concentration stays above invitro EC50 for human whole blood in DBA/1 OlaHsd mouse immunized with bovine type2 collagen in Freund's complete adjuvant at 10 mg/kg, po bid administered starting on day 22 post immunization measured on day 31 post immunization; type: ADME, organism-based; conditions: in vivo; method in brief: as §4
[22] = species on record: Mus musculus; experiment: animal or person; conditions: C57BL/6J
[23] = species on record: Mus musculus; experiment: animal or person; conditions: C57BL/6J; remark: listed apart in the source

CLH [1]: <= 0.5 microL/min/g
fraction unbound [2]: 0.31
fraction unbound [3]: 0.11
fraction unbound [4]: 0.19
clearance [5]: 49 mL/min/kg
clearance [6]: 41 mL/min/kg
CL [7]: 45%
Vd [8]: 3.1 L/kg
Cmax [9]: 710 nM
Cmax [10]: 430 nM
MRT [11]: 66 min
AUC(0-inf) [12]: 0.76 µM·h
AUC(0-inf) [13]: 1 µM·h
bioavailability [14]: 44%
Tmax [15]: 30 min
AUC [17]: 14 µM·h
Cmax [18]: 1700 nM
Time [19]: <= 8 hr
Time [21]: <= 8 hr
EC50 [22]: 55 nM
EC50 [23]: 220 nM
Structure (SMILES): CCNC(=O)Nc1ccc(-c2nc(N3CCOC[C@@H]3C)c3c(n2)C(C)(C)S(=O)(=O)C3)cc1
Activity [16]: 59%
Activity [20]: Non-Toxic
